Assay [1] concerns Vero E6 viability, CellTiter-Glo luminescence, 72 h. Description: viability of Vero E6 cells under compound – set 2, cytotoxicity control for PfM18AAP inhibitor project, dose response (AID 602225). Put shortly: (§1)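 material = Vero E6 cells | compound = 10-point dose series in 2-fold dilution steps | timing = 72 h compound exposure at 37 °C, 5% CO2 | detection = CellTiter-Glo luminescence | evaluation = % viability and fitted CC50 | benchmarks = DMSO vehicle wells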

Assay in assay [2]: as above
To be noted: Vero E6 viability, CellTiter-Glo luminescence, 72 h; at 50 µM (top of the series). In outline:
as §1

Records with an inconclusive call do not appear. The source made the active and inactive calls.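 Rule for the calls: active = viability below 80% at one or more tested concentrations, meaning the compound is toxic to the cells; inconclusive = replicate runs disagree on whether viability fell below 80%; inactive = viability of 80% or more at every dose.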

In general, CC50 refers to the concentration at which the toxic effect on the cells reaches its halfway point. With `COc1ccc(CCN(C)c2c3ccccc3nc3ccccc23)cc1OC`, the CC50 in assay [1] was 27.8 µM.

For orientation: viability means a read-out of living cells in per cent, often relative to untreated cells. As to `Oc1ccc(CCNc2ccnc3ccccc23)cc1O`, in assay [2], the viability was 100% (inactive).

Take `CN1CCN(CCc2ccc(O)c(O)c2)CC1`: in assay [2], the viability is 103% (inactive).

For `Oc1ccc(CCNc2c3ccccc3nc3ccccc23)cc1O`, the CC50 in assay [1] was 30.9 µM.

`COc1ccc(CCNc2c3ccccc3nc3ccccc23)cc1OC`: the CC50 in assay [1] is 13.9 µM.

Consider `CCc1ccc(NC(=O)Cc2nc(-c3ccc(O)c(O)c3)cs2)cc1`, for which, in assay [1], the CC50 was 28.7 µM.

For `CN1CCN(CCCc2ccc(O)c(O)c2)CC1`, the viability in assay [2] was 93.4% (inactive).

As for `COc1ccc(CCCN2CCN(C)CC2)cc1OC`, in assay [2], the viability is 100% (inactive).

Consider `Oc1ccc(-c2csc(Nc3ncccn3)n2)cc1O`, for which the viability in assay [2] is 90.7% (inactive).

As for `COc1ccc(CCNC(c2ccccc2)c2ccccc2)cc1OC`, the cytotoxic concentration (CC50) in assay [1] was 32.6 µM.

`CN1CCN(c2nc(-c3ccc(O)c(O)c3)cs2)CC1`: the viability in assay [2] was 102% (inactive).

The values are drawn from PubChem BioAssay AID602225 (Southern Research Specialized Biocontainment Screening …, 2012).
